Source: ChEMBL document CHEMBL2417373, “Substituted tetrahydroisoquinolines as selective antagonists for the orexin 1 receptor” (J Med Chem, 2013)
Calls of active or inactive are those of the source. No cut-off for these calls is given here.

Legend:
[1] = tested on: Rattus norvegicus; assay: Induction of conditioned place preference in Sprague-Dawley rat at 20 mg/kg, ip measured for 15 mins; type: organism-based; design: dose 20 mg/kg, route intraperitoneal; conditions: in vivo, 0.25 h
Summary of the method: (§1)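 Unbiased two-compartment place conditioning in rats. Pretest 30 min with free access, first 15 min scored. Rats excluded if >75% or <25% of time in one side. Eight alternating conditioning days, 30 min confinement, vehicle on odd days and drug on even days. In the combination group, compound was given 10 min before cocaine 10 mg/kg. Injection volume 1 mL/kg. Preference score = drug-side time on test day minus pretest.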

[2] = target: T1, Orexin/Hypocretin receptor type 1 (Homo sapiens) (UniProt O43613); assay: Agonist activity at OX1 receptor (unknown origin) expressed in RD-HGA16 cells assessed as calcium mobilization at 10 uM by fluorescence assay; type: functional, cell-based
T1 sequence (whole entry): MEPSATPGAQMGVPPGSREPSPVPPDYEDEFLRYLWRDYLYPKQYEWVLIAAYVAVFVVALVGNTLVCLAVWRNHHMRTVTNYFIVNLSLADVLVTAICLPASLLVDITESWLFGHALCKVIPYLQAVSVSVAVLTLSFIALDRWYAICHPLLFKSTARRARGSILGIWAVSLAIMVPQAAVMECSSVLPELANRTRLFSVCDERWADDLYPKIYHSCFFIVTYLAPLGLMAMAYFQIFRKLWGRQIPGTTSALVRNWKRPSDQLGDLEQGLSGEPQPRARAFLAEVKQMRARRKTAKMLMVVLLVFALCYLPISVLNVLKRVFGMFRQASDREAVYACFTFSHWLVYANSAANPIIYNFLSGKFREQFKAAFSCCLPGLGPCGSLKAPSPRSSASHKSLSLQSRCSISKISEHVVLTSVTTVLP

[3] = target: T1, Orexin/Hypocretin receptor type 1 (Homo sapiens); assay: Antagonist activity at OX1 receptor (unknown origin) expressed in RD-HGA16 cells assessed as inhibition orexin A-induced calcium mobilization by fluorescence assay; type: functional, cell-based
[4] = tested on: Rattus norvegicus; assay: Antiaddictive activity in Sprague-Dawley rat assessed as reduction of cocaine-induced conditioned place preference at 20 mg/kg, ip administered 10 mins before cocaine challenge measured for 15 mins; type: functional, organism-based; design: dose 20 mg/kg; summary of the method: as §1
[5] = species: Homo sapiens; assay: Selectivity ratio of Ke for OX2 receptor (unknown origin) to Ke for OX1 receptor (unknown origin)
[6] = target: T2, Orexin receptor type 2 (Homo sapiens) (UniProt O43614); assay: Antagonist activity at OX2 receptor (unknown origin) expressed in RD-HGA16 cells assessed as inhibition orexin A-induced calcium mobilization by fluorescence assay; type: functional, cell-based
T2 sequence (whole entry): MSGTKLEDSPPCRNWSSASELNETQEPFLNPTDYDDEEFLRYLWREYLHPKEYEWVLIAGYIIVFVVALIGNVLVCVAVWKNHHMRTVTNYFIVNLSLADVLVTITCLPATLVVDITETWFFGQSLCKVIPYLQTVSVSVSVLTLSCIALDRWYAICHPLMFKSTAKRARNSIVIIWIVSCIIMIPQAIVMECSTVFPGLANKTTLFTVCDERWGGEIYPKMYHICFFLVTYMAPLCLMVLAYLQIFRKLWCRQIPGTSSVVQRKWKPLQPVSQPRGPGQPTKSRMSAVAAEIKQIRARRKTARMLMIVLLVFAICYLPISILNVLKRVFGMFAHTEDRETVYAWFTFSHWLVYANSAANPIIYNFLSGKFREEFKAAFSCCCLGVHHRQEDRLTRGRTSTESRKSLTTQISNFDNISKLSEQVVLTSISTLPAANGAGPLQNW

[7] = target: T3, Orexin receptor type 2 (Homo sapiens, UniProt O43614); assay: Antagonist activity at OX2 receptor (unknown origin)
T3 sequence (O43614 whole entry): T2 sequence (whole entry)

Row | Activity [2] | Ke(app) [3] [nM] | Ratio [5] | Ke(app) [6] [µM] | IC50 [7] [µM] | Structure (SMILES) | Activity [1] | Activity [4]
1 | inactive | 8.5 |  |  |  | COc1ccc(CC2c3cc(OCC(F)(F)F)c(OC)cc3CCN2CC(=O)NCc2cccnc2)cc1OC (centres undefined) | Non-toxic | Active
2 | inactive | 80 | > 125 | > 10 |  | COc1ccc(CC2c3cc(OC)c(OC)cc3CCN2CC(=O)N[C@@H](C)c2ccccc2)cc1OC (single isomer, unassigned; diastereomer 2) |  | 
3 |  |  |  |  | 8.1 | CNC(=O)[C@@H](c1ccccc1)N1CCc2cc(OC)c(OC)cc2[C@@H]1CCc1ccc(C(F)(F)F)cc1 [ALMOREXANT] |  | 
